PubChem BioAssay
The source made the active and inactive calls.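 Rule for the calls, unless noted: active = potentiation averaged over duplicate wells exceeding buffer-only control mean by more than 3 SD; inactive = the rest.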

Columns and labels:
[1] = nonspecific flux increase, KCNQ1-free cells – parental CHO cells, counter-screen for KCNQ1 potentiator project (AID 493006;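 active = duplicate-averaged activation above buffer control mean plus 5 SD of those controls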); settings: parental CHO-K1 cells, FluxOR thallium flux, at 10 µM; hits give high values
In short: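 Assay system: Untransfected host CHO-K1 cells with FluxOR thallium dye | Probe or stimulus: Potassium/thallium depolarization pulse | Schedule: Overnight 37 °C plating, 90 min RT dye, 20 min compound | Detection: Kinetic thallium-flux fluorescence | Read-out: Max-minus-min fluorescence over baseline, percent of buffer-to-R-L3 span | Benchmarks: Low control buffer, high control R-L3 activator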

[2] = molecular target: Potassium voltage-gated channel subfamily KQT member 1 (Homo sapiens) (UniProt P51787); assay: enhancement of KCNQ1 channel thallium flux – FluxOR thallium flux, CHO cells, duplicates, confirmation (AID 493007); settings: KCNQ1 cell line, FluxOR thallium flux fluorescence, at 10 µM; hits give high values, % of reference activator effect, buffer zero;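 for outcome: cells depolarized by a potassium plus thallium sulfate stimulus after compound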
Chain of Potassium voltage-gated channel subfamily KQT member 1 (Homo sapiens) (P51787 whole entry, looked up): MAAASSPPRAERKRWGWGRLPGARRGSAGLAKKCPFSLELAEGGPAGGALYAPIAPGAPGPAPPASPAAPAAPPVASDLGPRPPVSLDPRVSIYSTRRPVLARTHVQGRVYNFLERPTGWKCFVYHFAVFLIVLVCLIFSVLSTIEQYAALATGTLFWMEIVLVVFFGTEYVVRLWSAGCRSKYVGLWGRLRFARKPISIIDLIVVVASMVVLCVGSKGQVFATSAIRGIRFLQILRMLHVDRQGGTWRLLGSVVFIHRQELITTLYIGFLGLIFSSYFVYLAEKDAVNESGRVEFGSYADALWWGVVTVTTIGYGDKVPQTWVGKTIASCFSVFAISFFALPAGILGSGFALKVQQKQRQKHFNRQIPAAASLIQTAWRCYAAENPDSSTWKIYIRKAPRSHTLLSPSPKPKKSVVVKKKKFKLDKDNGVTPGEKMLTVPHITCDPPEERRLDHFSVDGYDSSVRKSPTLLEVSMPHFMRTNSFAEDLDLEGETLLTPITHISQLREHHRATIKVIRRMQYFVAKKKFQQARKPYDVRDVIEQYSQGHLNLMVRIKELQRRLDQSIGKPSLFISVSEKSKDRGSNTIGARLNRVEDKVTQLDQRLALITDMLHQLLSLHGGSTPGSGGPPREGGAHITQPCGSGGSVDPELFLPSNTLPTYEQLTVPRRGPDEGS
In short: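 Material: KCNQ1-expressing CHO cell line; Incubation: FluxOR dye loading 90 min, compound exposure 20 min, room temperature; Detection: FluxOR Tl+ flux fluorescence, 10 s baseline plus 110 s recording; Read-out: percent activation between buffer and R-L3 responses; Control set: buffer-only wells as 0% and R-L3 activator as 100%; Replication: duplicate wells per compound.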

[3] = molecular target: Potassium voltage-gated channel subfamily KQT member 2 (Rattus norvegicus) (UniProt O88943); assay: KCNQ2 thallium flux enhancement – KCNQ2-CHO-K1 cells, selectivity assay for KCNQ1 potentiator project (AID 493009;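 active = mean duplicate potentiation above the buffer control mean plus 5 SD of buffer wells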;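 note: assay conditions were tuned for KCNQ1 rather than KCNQ2 modulators; signal is max minus min fluorescence divided by baseline after thallium stimulus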); settings: FluxOR thallium flux fluorescence, at 10 µM; hits give high values, scaled: buffer 0, activator control 100
Chain of Potassium voltage-gated channel subfamily KQT member 2 (Rattus norvegicus) (O88943 whole entry, looked up): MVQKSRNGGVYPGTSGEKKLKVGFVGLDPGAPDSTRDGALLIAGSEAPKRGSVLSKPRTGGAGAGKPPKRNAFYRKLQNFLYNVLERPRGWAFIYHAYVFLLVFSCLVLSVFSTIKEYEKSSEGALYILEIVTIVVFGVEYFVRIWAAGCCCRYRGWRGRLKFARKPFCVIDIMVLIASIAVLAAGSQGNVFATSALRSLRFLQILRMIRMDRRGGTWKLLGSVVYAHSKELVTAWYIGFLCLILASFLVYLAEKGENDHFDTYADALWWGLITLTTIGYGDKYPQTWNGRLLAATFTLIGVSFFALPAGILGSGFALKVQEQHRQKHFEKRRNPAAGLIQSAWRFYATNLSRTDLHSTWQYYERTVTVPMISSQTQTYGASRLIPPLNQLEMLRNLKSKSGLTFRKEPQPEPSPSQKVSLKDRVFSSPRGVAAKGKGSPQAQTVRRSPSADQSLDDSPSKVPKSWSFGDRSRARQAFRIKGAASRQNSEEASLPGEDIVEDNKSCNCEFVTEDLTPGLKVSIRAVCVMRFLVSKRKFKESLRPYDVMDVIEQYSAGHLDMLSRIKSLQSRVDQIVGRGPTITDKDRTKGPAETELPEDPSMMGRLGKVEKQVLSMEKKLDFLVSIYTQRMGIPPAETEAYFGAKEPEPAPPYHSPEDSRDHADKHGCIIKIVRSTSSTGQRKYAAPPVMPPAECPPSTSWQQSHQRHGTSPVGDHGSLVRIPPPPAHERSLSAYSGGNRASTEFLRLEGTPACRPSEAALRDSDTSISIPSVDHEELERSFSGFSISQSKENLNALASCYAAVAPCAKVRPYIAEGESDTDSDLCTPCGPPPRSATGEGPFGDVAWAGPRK

[4] = molecular target: Potassium voltage-gated channel subfamily KQT member 1 (Homo sapiens) (UniProt P51787); assay: KCNQ1 activators by electrophysiology – IonWorks patch clamp, KCNQ1-CHO cells, orthogonal assay for KCNQ1 potentiator project, confirmation (AID 493184;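 active = current rise at least 3 SD above the untreated control mean in each of two repeat wells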;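 for current potentiation: percent change of the same well's current before compound addition so 0% = no change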); settings: automated patch clamp current, at 10 µM; hits give high values
In short: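 assay system = KCNQ1-expressing CHO cells | medium = external bath solution at pH 7.4 | probe or stimulus = 2,000 ms depolarization, -90 to +40 mV | compound dosing = 10 µM final, single point | measured by = automated voltage clamp, amphotericin B perforated patch | measure = percent current increase versus pre-compound level | replication = duplicates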

SMILES	activation [1]	potentiation [2]	potentiation [3]	outcome [4]	outcome [1]	outcome [2]	outcome [3]	current potentiation [4]
Cc1nn(-c2ccccc2)c(Cl)c1/C=C1\SC(=S)NC1=O	614% (active)	295% (active)	704% (active)	inactive				
Cc1cccc2sc(N(CCCN(C)C)C(=O)CCS(=O)(=O)c3ccccc3)nc12				inactive	inactive	inactive	inactive	
O=c1c2ccccc2nc(-c2ccc(Cl)c(Cl)c2)n1O	518% (active)	244% (active)	558% (active)	inactive				
CCCN1CCC(NC(=S)Nc2cccc(Cl)c2Cl)CC1				inactive	inactive	inactive	inactive	
CSC(=S)N/N=C/c1ccccc1	245% (active)	48.5% (active)	226% (active)	inactive				
CCOc1ccc2nc(/N=C/c3c(C)[nH]n(-c4ccccc4)c3=O)sc2c1	370% (active)	360% (active)	661% (active)	inactive				
CCc1ccc(NC(=O)CSc2nc3ccsc3c(=O)n2CCC(=O)O)cc1	148% (active)	33% (active)	172% (active)	inactive				
CC(C)c1nc2n[nH]c(N)c2c2c1CCCC2				inactive	inactive	inactive	inactive	
CCc1ccc2c(c1)c(N=NC1=NC(=O)CS1)c(O)n2C	162% (active)	30% (active)		inactive			inactive	
CCCCOC(=O)c1ccc(NC(=S)NC(=O)c2c(Cl)cnn2C)cc1		77.5% (active)	160% (active)	inactive	inactive			
Cc1cc(/C=N/NC(=O)c2cccs2)c(C)n1-c1ccccc1				inactive	inactive	inactive	inactive	
CC(=O)Nc1ccc(S(=O)(=O)N2CCC(C(=O)O)CC2)cc1				inactive	inactive	inactive	inactive	
COc1ccc(-c2csc(NC(=O)C3CCCCN3S(=O)(=O)c3ccccc3)n2)cc1 (stereo not given)		93.5% (active)			inactive		inactive	122% (active)
CCCCn1c(=O)nc2n(-c3ccccc3C)c3ccccc3cc-2c1=O				inactive	inactive	inactive	inactive	
COc1cc(CNCCN2CCOCC2)ccc1OCc1ccc(Cl)cc1Cl				inactive	inactive	inactive	inactive	
Cc1cccc(NC(=O)Nc2ccc(OCc3ccccc3)cc2)n1				inactive	inactive	inactive	inactive	
O=C(NNc1nc2c(F)cc(F)cc2s1)c1ccccc1				inactive	inactive	inactive	inactive	
CN(CCCNC(=O)CSc1cc(=O)n(C)c2ccc(Cl)cc12)Cc1ccccc1				inactive	inactive	inactive	inactive	
CCOC(=O)Cc1csc(NC(=S)NC(=O)c2ccccc2C)n1	201% (active)	45.5% (active)	200% (active)	inactive				
COc1ccc(NC2=NC3(CCCCC3)N=C(N)N2)cc1				inactive	inactive	inactive	inactive	

SMILES	activation [1]	potentiation [2]	potentiation [3]	outcome [4]	outcome [1]	outcome [2]	outcome [3]	current potentiation [4]
CCC(CC)c1nnc(NC(=O)c2cc(C(=O)OC)cc([N+](=O)[O-])c2)s1	366% (active)	179% (active)	419% (active)	inactive				
CCCc1cc2c(=O)c(-c3ccccn3)c(C)oc2cc1O				inactive	inactive	inactive	inactive	
Cc1sc2ncnc(SCC(=O)NC(=O)c3cccn3C)c2c1C	170% (active)	28.5% (active)	201% (active)	inactive				
COC(=O)CSc1nc(N)c2c3c(sc2n1)C(c1ccccc1)SC(c1ccccc1)C3 (stereo not given)				inactive	inactive	inactive	inactive	
CCc1nccn1S(=O)(=O)c1ccc2ccc(C)cc2c1				inactive	inactive	inactive	inactive	
O=S(=O)(NC(=S)NC1CCCCC1)c1ccc(Br)cc1	200% (active)	52% (active)	190% (active)	inactive				
O=c1[nH]c(Nc2ccccc2)cc2cc(Br)ccc12				inactive	inactive	inactive	inactive	
O=C(CN1CCN(Cc2ccc(F)cc2Cl)C1=O)NCCc1ccccc1				inactive	inactive	inactive	inactive	
Cc1ccccc1OCC(=O)N=Nc1c(O)n(C)c2ccccc12	188% (active)	42% (active)	188% (active)	inactive				
O=c1c2cc(Cl)cc(Cl)c2nc2n1CCC2				inactive	inactive	inactive	inactive	
O=C(CSc1cccc[n+]1[O-])c1cc(Cl)ccc1Cl				inactive	inactive	inactive	inactive	
COC(=O)c1ccc(N2CCN(S(=O)(=O)c3ccc(Br)cc3)CC2)c([N+](=O)[O-])c1				inactive	inactive	inactive	inactive	
C=CCNC(=S)Nc1sc2c(c1C(=O)OCC)CC(C(C)C)OC2 (stereo not given)	268% (active)	132% (active)	246% (active)	inactive				
COC(=O)c1c(N)sc2c1CCN(c1ncc(C(F)(F)F)cc1Cl)C2			142% (active)	inactive	inactive	inactive		
CC1CCN(C(=S)NC(=O)c2cccs2)CC1	143% (active)	28.5% (active)	186% (active)	inactive				
COc1ccccc1N1C(=NC(=O)C(C)Oc2ccccc2)SC2CS(=O)(=O)CC21 (stereo not given)				inactive	inactive	inactive	inactive	
CCCc1cc(=O)n2[nH]c(C)c(-c3ccc(Cl)cc3)c2n1	180% (active)	23% (active)	172% (active)	inactive				
O=C(NC(=S)Nc1ccc(C(F)(F)F)cc1)c1csnn1	590% (active)	269% (active)	555% (active)	inactive				
O=C(NC(=S)Nc1ccc(N2CCCCC2)cc1)c1ccco1	214% (active)	180% (active)	228% (active)	inactive				
Cc1c(N2C(=O)/C(=C\c3ccccc3O)SC2=S)c(=O)n(-c2ccccc2)n1C	398% (active)	200% (active)	392% (active)	inactive				

SMILES	activation [1]	potentiation [2]	potentiation [3]	outcome [4]	outcome [1]	outcome [2]	outcome [3]	current potentiation [4]
CCOC(=O)c1n[nH]n2c1nc(=S)c1ccccc12	260% (active)	54.5% (active)	246% (active)	inactive				
O=c1cc(-c2ccccc2)cc(-c2ccccc2)n1O	254% (active)	87.5% (active)	322% (active)	inactive				
CN1CCN(c2nc(-c3cccs3)cc(C(F)(F)F)n2)CC1	142% (active)			inactive		inactive	inactive	
CCCCC/C=N\NC(=O)Cc1ccc([N+](=O)[O-])cc1				inactive	inactive	inactive	inactive	
COc1ccc(/C(O)=C2/C(=O)C(=O)N(CCCN(C)C)C2c2ccc(Cl)cc2)cc1OC (stereo not given)				inactive	inactive	inactive	inactive	
Cc1ccc(C2=NOC(=O)/C2=C\C=C\c2ccccc2)cc1				inactive	inactive	inactive	inactive	
CCNC(=S)N=Nc1c(O)n(Cc2ccc(Cl)cc2)c2ccccc12		37% (active)	172% (active)	inactive	inactive			
CCOc1ccccc1C1c2[nH]c3ccccc3c2C[C@H]2C(=O)N(C3CC3)CC(=O)N12 (stereo not given in full)					inactive	inactive	inactive	22.3% (active)
C/C(CCc1oc2c(Br)cc(Br)cc2c1-c1ccc(C)o1)=N\O				inactive	inactive	inactive	inactive	
COc1ccc(-c2csc(NC(=S)NC(=O)c3cccs3)n2)cc1OC		40% (active)	216% (active)	inactive	inactive			
CSc1nc2sc3c(c2c(=S)[nH]1)CC(C)(C)OC3	528% (active)	298% (active)	652% (active)	inactive				
CCOC(=O)C(C)Oc1cccc2c(=O)n(CC(=O)NCc3ccc4c(c3)OCO4)ccc12 (stereo not given)				inactive	inactive	inactive	inactive	
CCCCN(CCCC)C(=S)NC(=O)c1ccccc1Cl	556% (active)	238% (active)	542% (active)	inactive				
COc1ccc(C2C(C(=O)c3ccccc3)=C(C)Nc3nc4ccccc4n32)cc1OC (stereo not given)				inactive	inactive	inactive	inactive	
O=c1c2cc(Br)ccc2nc(-c2ccc([N+](=O)[O-])cc2)n1O	346% (active)	147% (active)	410% (active)	inactive				
COc1ccc(-n2nnnc2-c2ccccc2)cc1				inactive	inactive	inactive	inactive	
CCCCNC(=S)NNC(=O)c1nn(C)c(C)c1Cl				inactive	inactive	inactive	inactive	
CCCc1nc(SCC(=O)Nc2cc(Cl)ccc2OC)c2c(=O)n(C)c(=O)n(C)c2n1				inactive	inactive	inactive	inactive	
O=C1CCC(c2ccc(-n3ccnc3)cc2)=NN1				inactive	inactive	inactive	inactive	
CC(=O)c1c(C)[nH]c(-c2ccccc2)nc1=S	151% (active)	40% (active)	178% (active)	inactive				
